Experimental data of several laboratories.
Target: Dual specificity mitogen-activated protein kinase kinase 4 (MAP2K4, Homo sapiens, UniProt P45985)
Sequence (P45985 1-399, as in one of the studies): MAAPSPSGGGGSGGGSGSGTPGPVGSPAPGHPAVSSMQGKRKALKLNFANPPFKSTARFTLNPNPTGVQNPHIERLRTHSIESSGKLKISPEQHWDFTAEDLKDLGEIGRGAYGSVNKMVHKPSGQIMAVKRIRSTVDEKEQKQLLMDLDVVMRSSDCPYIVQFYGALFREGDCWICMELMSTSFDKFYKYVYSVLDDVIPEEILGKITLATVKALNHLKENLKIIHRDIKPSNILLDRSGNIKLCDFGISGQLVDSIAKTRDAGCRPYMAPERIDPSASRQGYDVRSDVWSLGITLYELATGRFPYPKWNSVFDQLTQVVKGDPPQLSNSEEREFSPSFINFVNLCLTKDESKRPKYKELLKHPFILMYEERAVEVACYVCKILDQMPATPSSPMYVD

O=C(Nc1cnn(-c2csc(C(=O)NC3COC3)c2)c1)Nc1ccccc1Cl
remaining activity (enzyme activity; inhibitor; 5 µM): 113%

C[C@H](c1ccc(F)cc1)N(Cc1cccc(C(=O)O)c1)C(=O)c1cnc2ccccc2c1
remaining binding (cell-free assay; competition with immobilised ligand; 1 µM): 100%

CC(C)(C)c1nc(-c2cccc(NS(=O)(=O)c3c(F)cccc3F)c2F)c(-c2ccnc(N)n2)s1
remaining activity (enzyme activity; inhibitor; radiometric; 1 µM): 87%

Nc1ncnc2occ(-c3ccc(NC(=O)Nc4cc(C(F)(F)F)ccc4F)cc3)c12
remaining signal (cell-free assay; inhibitor; 20 µM): 3.9%

CCN1CCN(Cc2ccc(NC(=O)c3ccc(C)c(Oc4ccnc5[nH]ccc45)c3)cc2C(F)(F)F)CC1
inhibition (target engagement in cells; inhibitor; chemoproteomics; A-375; 0.5 µM): -23%

CN(CCCC(F)(F)F)c1nccc(-c2cnn3ncccc23)n1
remaining binding (binding; 1 µM): 100%

CC(C)(C)c1nc2c(s1)c1nc(N)ncc1c1ccc(NS(=O)(=O)c3c(F)cccc3F)c(F)c12
remaining activity (enzyme activity; inhibitor; radiometric; 1 µM): 81%

CC(C)(O)[C@H]1CC[C@H](Nc2ccc3ncc(-c4cccc(C(F)(F)F)c4)n3n2)CC1
remaining activity (enzyme activity; inhibitor; 1 µM): 102%

CN1CCN(c2cnc3c(C4CCN(C(=O)c5ccc(OC(F)(F)F)cc5N)CC4)ncnc3c2)CC1
remaining binding (cell-free assay; competition with immobilised ligand; 1 µM): 100%

Cc1ccc(C(=O)Nc2ccc(CN3CCN(C)CC3)c(C(F)(F)F)c2)cc1C#Cc1cnc2cccnn12
remaining activity (enzyme activity; inhibitor; 23.5 nM): 97%

Cc1sc(C(=O)NC2COC2)cc1-n1cc(NC(=O)Nc2c(F)cccc2Cl)cn1
remaining activity (enzyme activity; inhibitor; 10 µM): 93%
